Laboratory results reported in article PMC3047606 (The Journal of General Physiology, 2011).
Residue numbers refer to the chain shown, from its start. “And” between values parts separate entries of the source, which are not always exact repeats. Identical values can stand only once. “Also recorded” adds a separate entry of the source. Like-named read-outs stand apart in the source and are kept apart here. Marks after values point to notes of the source that are not given here.

Key:
[1] = target: T1, human TRPV3 (WT) (Homo sapiens, UniProt Q8NET8); format: cell-based
T1 sequence (Q8NET8 1-790): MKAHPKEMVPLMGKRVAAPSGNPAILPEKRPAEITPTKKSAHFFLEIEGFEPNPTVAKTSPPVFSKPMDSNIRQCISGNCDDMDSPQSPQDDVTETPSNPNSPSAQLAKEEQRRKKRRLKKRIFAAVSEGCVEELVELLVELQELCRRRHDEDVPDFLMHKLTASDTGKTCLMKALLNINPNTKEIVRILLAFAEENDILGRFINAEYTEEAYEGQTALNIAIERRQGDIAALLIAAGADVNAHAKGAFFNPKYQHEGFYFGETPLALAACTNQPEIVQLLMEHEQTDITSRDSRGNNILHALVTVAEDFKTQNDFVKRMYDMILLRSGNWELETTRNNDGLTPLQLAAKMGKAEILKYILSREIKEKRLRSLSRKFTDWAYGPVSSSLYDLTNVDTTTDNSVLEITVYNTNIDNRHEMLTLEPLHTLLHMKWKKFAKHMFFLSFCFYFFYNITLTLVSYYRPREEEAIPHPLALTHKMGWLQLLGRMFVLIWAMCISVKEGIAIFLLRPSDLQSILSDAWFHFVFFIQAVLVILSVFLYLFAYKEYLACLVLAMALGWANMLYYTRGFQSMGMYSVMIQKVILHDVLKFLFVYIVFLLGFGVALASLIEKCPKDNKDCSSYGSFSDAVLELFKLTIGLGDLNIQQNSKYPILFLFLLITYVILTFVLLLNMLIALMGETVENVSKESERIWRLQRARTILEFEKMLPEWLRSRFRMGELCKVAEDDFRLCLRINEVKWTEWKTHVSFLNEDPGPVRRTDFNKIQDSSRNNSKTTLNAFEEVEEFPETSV

[2] = target: T2, native TRPV3 channels (Homo sapiens, UniProt Q8NET8); format: cell-based; conditions: for activation of membrane currents by TRP channel agonists: bath superfusion, 2-APB 30 µM; for increase of 2-APB-activated TRPV3 whole cell current amplitude: 100 µM ATP, n = 4 cells
T2 sequence (Q8NET8 1-790): T1 sequence (Q8NET8 1-790)
Summary of the method: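 Whole-cell voltage clamp of primary human epidermal keratinocytes plated on coverslips and recorded 24–48 h later, at room temperature. Bath was NaCl/KCl/HEPES/glucose/MgCl2/1.8 mM BaCl2, pH 7.4; pipette was Cs-methanesulfonate with ~50 nM free Ca2+, pH 7.3. Voltage steps were run in 30 µM 2-APB, then with 100 µM ATP or vehicle. Tail currents were fitted with Boltzmann functions for V0.5 and VIF; n = 4 cells.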

[3] = target: T3, TRPV3 R696A (Homo sapiens, UniProt Q8NET8, R696A); format: cell-based
T3 sequence (Q8NET8 1-790 R696A): T1 sequence (Q8NET8 1-790) with R696A

[4] = target: T4, WT TRPV3 (Homo sapiens, UniProt Q8NET8); format: biochemical; conditions: inside-out patches, +80 mV; for effect on NPOPEN of PI-PLC-stimulated TRPV3: 30 µM diC8-phosphatidylinositol phosphate
T4 sequence (Q8NET8 1-790): T1 sequence (Q8NET8 1-790)
Summary of the method: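 WT TRPV3 was expressed in HM1 cells by calcium-phosphate transfection and recorded 24–48 h later. Inside-out patches were held at +80 mV in symmetrical NaCl/HEPES/EGTA at pH 7.4. Patches got anti-PI(4,5)P2 mAb (1:200) or 0.5 U/ml PI-PLC for 5 min, or 100 µM OAG for 2 min, by perfusion and then a still bath. diC8-phosphoinositides were added after PI-PLC. NPOPEN was taken before and after; Hill fit over 1–60 µM.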

[5] = target: T3, TRPV3 R696A; format: biochemical; conditions: 30 µM diC8-PI(4,5)P2, inside-out patches
Summary of the method: (§1)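 HM1 cells were calcium-phosphate transfected with the mutant channel, GFP-identified, and used 24–48 h later. Inside-out patches were held at +80 mV at 21–24°C in symmetrical 145 mM NaCl, 5 mM […], 20 mM HEPES, 1 mM EGTA, pH 7.4. Patches received anti-PI(4,5)P2 mAb (1:200) or 0.5 U/ml PI-PLC, then 30 µM diC8-PI(4,5)P2. NPOPEN was measured, n = 3–5 patches.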

[6] = target: T5, TRPV3 K705A (Homo sapiens, UniProt Q8NET8, K705A); format: biochemical; conditions: 30 µM diC8-PI(4,5)P2, inside-out patches
T5 sequence (Q8NET8 1-790 K705A): T1 sequence (Q8NET8 1-790) with K705A
Summary of the method: as §1

In the case of `NCCOB(c1ccccc1)c1ccccc1` [2-APB, 2-aminoethyoxy diphenylborinate], the “increase in 2-APB potency after CCh exposure” value [1] is reported as “approximately fourfold” and the “activation of membrane currents by TRP channel agonists” value (“activation of membrane currents” for short) ([2]; whole cell) is reported as “activated small voltage-dependent currents”.
For `Nc1ncnc2c1ncn2[C@@H]1O[C@H](COP(=O)(O)OP(=O)(O)OP(=O)(O)O)[C@@H](O)[C@H]1O` [ATP], the “increase of 2-APB-activated TRPV3 whole cell current amplitude” value ([2]; 30 µM 2-APB, +80 mV) was 5.6 ± 1.6 fold, the “increase of 2-APB-activated TRPV3 whole cell current amplitude” value ([2]; 30 µM 2-APB, −80 mV) was 6.3 ± 1.9 fold and the “increase of voltage-independent fraction (VIF)” value ([2]; after 100 µM ATP, 30 µM 2-APB) was 26.7 ± 5.1%. The “shift of half-maximal activation (V0.5)” value ([2]; after 100 µM ATP, 30 µM 2-APB) was −61.7 ± 17.8 mV.
`C[N+](C)(C)CCOC(N)=O.[Cl-]` [CCh, carbamylcholine] was tested, and the “Arrhenius slope of temperature-dependent activation” value [1] was 10.3, the “apparent threshold for temperature-dependent activation (Th)” value [1] was 18.3 ^a °C and the “change of thermal coefficient (Q10) by CCh exposure” value [1] was “changed only slightly”. For the same molecule, the “fold change in step current” value [1] was 31.1 fold and 31.1 ± 7.9 fold, the “shift of apparent threshold for thermal activation (Th)” value [1] was −10 °C and the ΔVIF [3] was 21.3%.
For `Cc1ccc(C(C)C)cc1O` [Carvacrol, carvacrol], the “activation of membrane currents” value ([2]; whole cell) was “elicited currents”.
In the case of `CCCCCCCC/C=C\CCCCCCCC(=O)OC[C@H](CO)OC(C)=O` [OAG, 1-oleoyl-2-acetyl-sn-glycerol], the “effect on TRPV3 channel activity (NPOPEN)” value ([4]; 100 µM OAG) is reported as “did not significantly increase; also recorded: failed to significantly elevate NPOPEN”.
`CCCCCCCC(=O)OC[C@H](COP(=O)(O)O[C@@H]1[C@H](O)[C@H](OP(=O)(O)O)[C@@H](O)[C@H](O)[C@H]1O)OC(=O)CCCCCCC` [PI(3)P] was tested, and the “effect on NPOPEN of PI-PLC-stimulated TRPV3” value (“effect on NPOPEN” below) [4] was “failed to significantly decrease NPOPEN”.
With `CCCCCCCC(=O)OC[C@H](COP(=O)(O)O[C@H]1[C@H](O)[C@@H](OP(=O)(O)O)[C@H](OP(=O)(O)O)[C@@H](OP(=O)(O)O)[C@H]1O)OC(=O)CCCCCCC` [PI(3,4,5)P3] the “effect on NPOPEN” value [4] was “failed to significantly decrease NPOPEN”.
`CCCCCCCC(=O)OC[C@H](COP(=O)(O)O[C@@H]1[C@H](O)[C@H](OP(=O)(O)O)[C@@H](O)[C@H](OP(=O)(O)O)[C@H]1O)OC(=O)CCCCCCC` [PI(3,5)P2] was tested, and the “effect on NPOPEN” value [4] was “failed to significantly decrease NPOPEN”.
For `CCCCCCCC(=O)OC[C@H](COP(=O)(O)O[C@H]1[C@H](O)[C@@H](O)[C@H](OP(=O)(O)O)[C@@H](O)[C@H]1O)OC(=O)CCCCCCC` [PI(4)P], the “effect on NPOPEN” value [4] was “failed to significantly decrease NPOPEN”.
For `CCCCCCCC(=O)OC[C@H](COP(=O)(O)O[C@H]1[C@H](O)[C@@H](OP(=O)(O)O)[C@H](O)[C@@H](O)[C@H]1O)OC(=O)CCCCCCC` [PI(5)P], the “effect on NPOPEN” value [4] was “failed to significantly decrease NPOPEN”.
With `N.N.N.N.N.N.N.N.N.N.N.N.N.N.[Cl-].[Cl-].[Cl-].[Cl-].[Cl-].[Cl-].[O-2].[O-2].[Ru+3].[Ru+3].[Ru+4]` [Ruthenium red] the “block of 2-APB-activated current” value ([2]; whole cell, ruthenium red) was “eliminated only the inward component”.
With `COC[C@H]1OC(=O)c2coc3c2[C@@]1(C)C1=C(C3=O)[C@@H]2CCC(=O)[C@@]2(C)C[C@H]1OC(C)=O` [WM, wortmannin] the “current potentiation (fold increase)” value [1] was 9.6 ± 2.2 fold and 13.2 ± 2.8 fold, the ΔV0.5 [1] was −98.4 ± 18.6 mV and the ΔVIF [1] was 19.7 ± 3.8%.
`CC12CCC(CC1=O)C2(C)C` (stereo not drawn) [camphor] was tested, and the “activation of membrane currents” value ([2]; whole cell) was “elicited currents”.
`CCCCCCCC(=O)OC[C@H](COP(=O)(O)O[C@@H]1[C@H](O)[C@H](O)[C@@H](OP(=O)(O)O)[C@H](OP(=O)(O)O)[C@H]1O)OC(=O)CCCCCCC` [diC8-PI(4,5)P2, D-myo-phosphatidylinositol 4,5-bisphosphate C8] was tested, and the “effect on NPOPEN” value [4] was “nearly maximal inhibitory effect”, the “effect on channel activity” value [5] was “unaffected; also recorded: insensitive” and the “effect on channel activity” value [6] was “unaffected; also recorded: insensitive”.
